Source: ChEMBL document CHEMBL1125254, “Allosteric modifiers of hemoglobin. 2. Crystallographically determined binding sites and hydrophobic binding/interaction analysis of novel hemoglobin oxygen effectors” (J Med Chem, 1991)

Experiment: Allosteric activity evaluated as the ratio of the oxygen pressure in mmHg between hemoglobin-compound and compound-free hemoglobin (control) solution at which 50% oxygen saturation's are respectively attained.
In short: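 Oxygen equilibrium of human hemoglobin solutions at 2.7 mM Hb with compound at 10 mM, in 50 mM HEPES pH 7.4. P50 ratios are averaged, with standard deviations reported.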

Going from `CC(C)(Oc1ccc(NC(=O)Nc2cc(Cl)c(Cl)c(Cl)c2)cc1)C(=O)O` to `CC(C)(Oc1ccc(NC(=O)Nc2ccc(Cl)c(Cl)c2)cc1)C(=O)O`, the P50d/P50c falls from 2.57 to 1.77.

Going from `CC(C)(Oc1ccc(CC(=O)Nc2cc(Cl)c(Cl)c(Cl)c2)cc1)C(=O)O` to `CC(C)(Oc1ccc(CC(=O)Nc2cc(Cl)cc(Cl)c2)cc1)C(=O)O`, the P50d/P50c rises from 3.17 to 4.32.

First: CC(C)(Oc1ccc(CCNC(=O)c2ccc(Cl)cc2)cc1)C(=O)O
Second: CC(C)(Oc1ccc(CNC(=O)c2ccc(Cl)cc2)cc1)C(=O)O
The P50d/P50c of the first is lower: 1.74 for the first, 2.58 for the second.

Compared with `CC(C)(Oc1ccc(NC(=O)Nc2cc(Cl)cc(Cl)c2)cc1)C(=O)O`, `CC(C)(Oc1ccc(CNC(=O)c2cc(Cl)cc(Cl)c2)cc1)C(=O)O` is lower in P50d/P50c: 3.62 for the first, 2.48 for the second.

Going from `CC(C)(Oc1ccc(CNC(=O)c2cc(Cl)c(Cl)c(Cl)c2)cc1)C(=O)O` to `CC(C)(Oc1ccc(CC(=O)Nc2ccc(Cl)cc2)cc1)C(=O)O`, the P50d/P50c rises from 2.13 to 2.79.
